{
  "source": "paper PMC6469250",
  "about": "(Annals of Clinical and Translational Neurology, 2019)",
  "key": {"[1]": {"assay": "Pharmacokinetics in mice: total plasma and brain concentrations by LC-MS", "type": "in vivo", "settings": "male, C57BL/6J, mouse"}, "[2]": {"assay": "Pharmacokinetics in rats: total plasma and brain concentrations by LC-MS", "type": "in vivo", "settings": "oral gavage 50 mg/kg, rats (Fig. 6D)"}, "KCa3.1 [3]": {"biological_target": "KCa3.1 (Mus musculus, UniProt O89109)", "sequence (O89109 whole entry)": "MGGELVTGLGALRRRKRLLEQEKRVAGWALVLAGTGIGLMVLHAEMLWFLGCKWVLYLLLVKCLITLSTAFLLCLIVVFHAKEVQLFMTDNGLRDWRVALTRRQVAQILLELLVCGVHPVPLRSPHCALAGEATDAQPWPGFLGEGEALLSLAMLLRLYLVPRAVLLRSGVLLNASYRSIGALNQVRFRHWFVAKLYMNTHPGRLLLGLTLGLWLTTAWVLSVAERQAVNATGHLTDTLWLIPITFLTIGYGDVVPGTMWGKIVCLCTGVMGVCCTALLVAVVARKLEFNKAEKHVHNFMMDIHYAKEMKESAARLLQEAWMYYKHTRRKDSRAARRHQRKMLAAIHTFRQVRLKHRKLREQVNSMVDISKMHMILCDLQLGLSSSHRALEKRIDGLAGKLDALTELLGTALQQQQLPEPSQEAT", "assay": "Whole-cell patch-clamp on AβO-activated cultured primary microglia", "type": "cell-based", "settings": "AβO 100 nmol/L 24 h, senicapoc 1 μmol/L (Fig. 7A)", "in_short": "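Whole-cell patch-clamp was done on cultured primary microglia after 24 h AβO (100 nmol/L) with test compound or vehicle. An aspartate-based internal solution was used. KCa3.1 conductance was taken from the slope of the TRAM-34-sensitive KCa current between −80 and −75 mV.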"}, "primary microglia": {"tested_on": "primary microglia", "assay": "AβO-induced proinflammatory activation of cultured primary microglia", "type": "cell-based, mouse", "in_short": "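Primary microglia came from mixed glia cultures and were exposed to AβO (100 nmol/L) for 24 h with test compound or vehicle. For qPCR, RNA was kit-extracted and analysed by the 2‑ΔΔCt method with Actb as reference. For p38MAPK, cells were lysed in Triton/SDS buffer with protease and phosphatase inhibitors, then immunoblotted with anti-phospho-p38MAPK and anti-p38MAPK (1:1000).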"}, "5xFAD mice [4]": {"tested_on": "5xFAD mice", "assay": "hLTP in hippocampal slices from treated 5xFAD mice", "type": "in vivo", "settings": "senicapoc diet for three months; to the level of Wt mice (Fig. 8F and G)", "in_short": "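5xFAD and Wt littermates aged six months were fed test compound-medicated (2400 ppm) or control diet for three months. Hippocampal slices then received high-frequency stimulation. The read-out was mean percent change in fEPSP slope from baseline, averaged 50–60 min after HFS, from 8–12 slices of 5–6 mice per group. Data are mean ± SE; two-way ANOVA with Bonferroni.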"}, "5xFAD mice [5]": {"tested_on": "5xFAD mice", "type": "in vivo", "in_short": "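Six-month-old 5xFAD and Wt littermates got 2400 ppm test compound or control diet for three months (n = 9/group). Frozen 20 μm sections were stained overnight at 4°C with anti-Iba-1, CD68 or CD11b (1:200), Alexa secondaries (1:700) and FSB (400 nmol/L) for plaques. KCa3.1 was detected with APC064 or P4997 (1:3000); microglial co-localisation used three images per mouse. Imaging and analysis were blinded.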"}, "5xFAD mice [6]": {"tested_on": "5xFAD mice", "assay": "qPCR of acutely isolated microglia after three months of senicapoc diet", "type": "in vivo", "in_short": "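Six-month-old 5xFAD and Wt littermates were fed 2400 ppm test compound or control diet ad lib for three months (n = 9/group). Microglia were acutely isolated with anti-CD11b magnetic beads. RNA was extracted, reverse-transcribed and pre-amplified. Pro-inflammatory and M2-like transcripts (Arg1, CD206, […], IGF-1) were quantified by 2‑ΔΔCt against Actb. Groups were compared by two-way ANOVA with Bonferroni.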"}, "5xFAD mice [7]": {"tested_on": "5xFAD mice", "assay": "Memory tasks: novel object recognition and step-through passive avoidance", "type": "in vivo", "settings": "5xFAD mice at 9 months of age; no significant memory deficits in 5xFAD/control diet mice"}, "[8]": {"settings": "humans; cited from earlier work"}, "KCa3.1 [9]": {"tested_on": "KCa3.1", "settings": "read-out: IC50 for KCa3.1 inhibition; cited from earlier work"}, "[10]": {"settings": "cited from earlier work"}, "[11]": {"settings": "cited from earlier work", "remark": "listed apart in the source"}, "hLTP": {"tested_on": "hLTP", "settings": "cited from earlier work"}},
  "note": "Like-named read-outs stand apart in the source and are kept apart here.",
  "data": [
    {"smiles": "NC(=O)C(c1ccccc1)(c1ccc(F)cc1)c1ccc(F)cc1", "note": "[senicapoc]", "values": [
      {"measurement": "concentration at 1 h", "setting": "[1]; brain, ip, 50 mg/kg", "result": "43 ± 8", "unit": "µM"},
      {"measurement": "half-life", "setting": "[1]; plasma", "result": "~1", "unit": "h"},
      {"measurement": "oral availability", "setting": "[2]", "result": "roughly 60%"},
      {"measurement": "AβO-induced microglial KCa3.1 currents", "setting": "KCa3.1 [3]", "result": "block"},
      {"measurement": "AβO-induced microglial proliferation", "setting": "primary microglia; AβO 100 nmol/L 24 h, senicapoc 1 μmol/L if not otherwise indicated (Fig. 7B)", "result": "block"},
      {"measurement": "AβO-induced production of NO", "setting": "primary microglia; AβO 100 nmol/L 24 h, senicapoc 1 μmol/L if not otherwise indicated (Fig. 7E)", "result": "block"},
      {"measurement": "AβO-induced expression of microglial activation mediators IL-1β, IL-6 and iNOS", "setting": "primary microglia; AβO 100 nmol/L 24 h, senicapoc 1 μmol/L, qPCR (Fig. 7C)", "result": "block"},
      {"measurement": "AβO-induced activation of p38MAPK", "setting": "primary microglia; AβO 100 nmol/L, senicapoc 1 μmol/L, Western blotting (Fig. 7D)", "result": "block"},
      {"measurement": "reduced induction of hLTP in 5xFAD mice", "setting": "5xFAD mice [4]", "result": "rectified"},
      {"measurement": "number of microglia expressing KCa3.1", "setting": "5xFAD mice [5]; medicated diet for three months (Fig. 8B)", "result": "significantly reduced"},
      {"measurement": "reduction of CD11b immunoreactivity", "setting": "5xFAD mice [5]; medicated diet for three months, P < 0.001 (Fig. 8A)", "result": 45, "unit": "%"},
      {"measurement": "expressions of proinflammatory modulators IL-1β, TNF-α, IL-6, and iNOS (qPCR)", "setting": "5xFAD mice [6]; medicated diet for three months (Fig. 8C)", "result": "significantly reduced"},
      {"measurement": "markers typical of an M2-like phenotype (qPCR)", "setting": "5xFAD mice [6]; medicated diet for three months (Fig. S5)", "result": "no changes"},
      {"measurement": "cognitive benefit", "setting": "5xFAD mice [7]", "result": "could not be demonstrated"},
      {"measurement": "half-life", "setting": "[8]", "result": "~ 7 day"},
      {"measurement": "IC50", "setting": "KCa3.1 [9]", "result": 11, "unit": "nM"},
      {"measurement": "protein binding", "setting": "[10]", "result": 95, "unit": "%"},
      {"measurement": "hemolysis and hemoglobin levels", "setting": "[11]; Phase-2 clinical trial", "result": "reduced hemolysis and increased hemoglobin levels"},
      {"measurement": "primary clinical end-point: reduction in the rate of vaso-occlusive pain crisis", "setting": "[11]; Phase-3", "result": "failed to achieve its primary clinical end‐point"},
      {"measurement": "safety and tolerability in humans", "setting": "[11]; Phase-3 clinical trial for sickle cell anemia", "result": "safe and well‐tolerated"}
    ]},
    {"smiles": "CN(C)c1ccc(O)c2c1C[C@H]1C[C@H]3[C@H](N(C)C)C(O)=C(C(N)=O)C(=O)[C@@]3(O)C(O)=C1C2=O", "note": "[minocycline]", "values": [
      {"measurement": "hLTP disruption by Aβ", "setting": "hLTP", "result": "prevent the hLTP disruption"}
    ]}
  ]
}
